Data set [1] concerns DU-145. The data set can be described thus: Induction of AGT ablation in human DU145 cells assessed as [benzene-3H]-O6-benzylguanine binding at 80 uM after 2 hrs. Type of data set: functional. The method, boiled down: (§1)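 DU145 human prostate carcinoma cells (about 42,000 AGT molecules/cell) were treated with 80 μM agent for 2 h or 4 h. Remaining AGT level was then measured relative to untreated cells.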

The test system of data set [2] is DU-145. Nature of the data set: Cytotoxicity against human DU145 cells expressing AGT after 4 to 24 hrs by clonogenic assay. Type of data set: functional. Conditions: read-out: LC50 (the source's name). The procedure, abridged:
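Human prostate carcinoma cells with natural AGT expression (42,000 molecules/cell) were exposed to graded concentrations for 4 h or 24 h. LC50 was read from cytotoxicity curves.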

In data set [3] the test system is DU-145. Nature of the data set: Cytotoxicity against human DU145 cells expressing AGT at 10 to 80 uM after 4 hrs by clonogenic assay. Type of data set: functional, cell-based. The procedure, abridged:
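DU145 human prostate carcinoma cells, which naturally express about 42,000 AGT molecules/cell, were exposed to graded drug concentrations for 4 h or 24 h. Cytotoxicity was expressed as LC50.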

Data set [4] deals with DU-145. Nature of the data set: Induction of AGT ablation in human DU145 cells assessed as [benzene-3H]-O6-benzylguanine binding at 80 uM after 4 hrs. It counts as functional. The method, boiled down: as §1
The subject of data set [5] is EMT6. The data set can be described thus: Ratio of laromustine IC50 for compound IC50 for mouse AGT negative EMT6 cells. Type of data set: functional.
For the next data set, the system named is L1210. Nature of the data set: Binding affinity to mouse L1210 cell DNA assessed as DNA cross-linking activity at 10 to 50 uM using H33258 dye by rapid DNA renaturation assay. Type of data set: cell-based.
The test system of data set [6] is DU-145. The data set can be described thus: Ratio of laromustine IC50 for compound IC50 for human DU145 cells expressing AGT. Type of data set: functional.
The nature of data set [7]: Half life in 1 mM potassium phosphate buffer at pH 7.4 at 50 uM by spectrophotometric analysis. Type of data set: physicochemical.
The test system of data set [8] is EMT6. The data set can be described thus: Cytotoxicity against mouse AGT negative EMT6 cells under aerobic conditions after 4 to 24 hrs by clonogenic assay. Type of data set: functional, cell-based. Conditions: for CC50: read-out: LC50 (the source's name). The method, boiled down: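 Murine mammary carcinoma cells lacking AGT expression were exposed to graded concentrations for short (4 h) or long (24 h) periods. LC50 was taken from cytotoxicity curves.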

In data set [9] the test system is DU-145. The data set can be described thus: Cytotoxicity against human DU145 cells expressing AGT after 4 to 24 hrs by clonogenic assay in presence of 100 uM of AGT inhibitor O6-BG. It counts as functional, cell-based. The method, boiled down: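 DU145 cells (42,000 AGT molecules/cell) were pretreated with 100 μM O6-BG for 2 h, then exposed to graded drug concentrations. Cytotoxicity was then assessed.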

For orientation: half-life means the time needed for the level to fall by half in the phase considered. Low values mean fast loss, high ones slow loss. As usually defined, the IC50 is the concentration that inhibits the measured activity by half. Higher therefore signals a need for much substance.

Calls of active or inactive are those of the source.

Turning to `CN(N=O)C(=O)N(N(CCCl)S(C)(=O)=O)S(C)(=O)=O`, the figures for the Activity in the data set with DU-145 [1] and in the data set on DU-145 [4] were over 80% and over 90%, respectively. Also, the CC50 was 6.3 µM with DU-145 [2] and 0.7 µM in the data set with EMT6 [8]. For the same compound, the outcome with DU-145 [3], in the data set with L1210 and in the data set on DU-145 [9] was Active. The “Ratio IC50” value is recorded as 12 with EMT6 [5] and over 12 in the data set on DU-145 [6]. In [7], this compound showed a half-life at 50 µM of 10 min.

For the compound `CN(N(C(=O)N(CCCl)N=O)S(C)(=O)=O)S(C)(=O)=O`, the outcome in the data set with DU-145 [1], in the data set on DU-145 [3], with DU-145 [4], in the data set with L1210 and with DU-145 [9] was Active. Also, the half-life at 50 µM in data set [7] turned out to be 13.4 min.

As to `CN(NS(C)(=O)=O)S(C)(=O)=O`, the CC50 in the data set on DU-145 [2] stood at 1600 µM. Also, the IC50 in the data set on EMT6 [8] was 3000 µM.

With `CS(=O)(=O)NN(CCCl)S(C)(=O)=O` [VPN-4090CE], the result in the data set on L1210 was Active. Moreover, the half-life at 50 µM in data set [7] was 0.55 min.

As for `CNC(=O)N(N(CCCl)S(C)(=O)=O)S(C)(=O)=O` [LAROMUSTINE], the CC50 with DU-145 [2] is over 80 µM; in the data set on EMT6 [8], 8.3 µM. Also, the outcome in the data set on DU-145 [3], with L1210 and with DU-145 [9] was Active.
